Source: PubChem BioAssay
FLuc inh counter: inhibits firefly luciferase, flagging false hits in luciferase inhibition screens. hit rate 1.5% among 200,000. P08659. inhibition, % at 10 µM. ATPLite firefly luciferase biochemical luminescence, 10 min;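 active = inhibition above about 50% when tested at 10 µM, limit read from the data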
Target sequence (P08659 whole entry, looked up): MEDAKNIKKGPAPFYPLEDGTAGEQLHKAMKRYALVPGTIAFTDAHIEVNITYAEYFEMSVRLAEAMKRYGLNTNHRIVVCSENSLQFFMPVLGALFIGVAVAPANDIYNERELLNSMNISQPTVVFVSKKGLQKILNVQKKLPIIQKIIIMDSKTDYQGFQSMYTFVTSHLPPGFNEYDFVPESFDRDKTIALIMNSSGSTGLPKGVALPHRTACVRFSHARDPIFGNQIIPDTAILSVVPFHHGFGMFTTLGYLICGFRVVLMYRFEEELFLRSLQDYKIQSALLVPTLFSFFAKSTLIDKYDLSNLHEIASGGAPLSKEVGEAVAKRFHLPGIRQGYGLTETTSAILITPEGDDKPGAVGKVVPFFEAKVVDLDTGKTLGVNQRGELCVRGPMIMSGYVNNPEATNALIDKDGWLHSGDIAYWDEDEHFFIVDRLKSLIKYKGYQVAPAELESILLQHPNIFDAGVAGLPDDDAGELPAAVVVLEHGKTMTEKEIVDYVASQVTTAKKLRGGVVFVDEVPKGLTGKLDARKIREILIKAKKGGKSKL
Pf gamet viab: kills late stage P. falciparum gametocytes | P. falciparum stage V gametocytes, ATP luminescence, 24 h | inhibition, % at 10.9 µM | hit rate 0.065% among 150,000;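 active = inhibition above the mean plus 3 SD of compounds within the control limits, set per campaign, cut at about 38% in these data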
APP 5'UTR act: activates APP 5'UTR luciferase reporter | SH-SY5Y APP 5'UTR luciferase reporter, luminescence; zero percent = DMSO vehicle wells | activation, % at 2 µM | hit rate 1% among 190,000;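 active = activation above a set limit, based on mean plus 3 SD of controls, cut at about 140% in these data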
FLuc act counter: affects firefly luciferase, flagging false hits in luciferase stimulation screens; P08659; ATPlite luciferase biochemical, luminescence, 10 min; 0 = ATP-free wells, 1 = DMSO control; activation factor at 10 µM; 200,000 tested, under 10 active; AID 1027;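 active = luciferase activation factor, scaled between plate controls, of at least 2 with compound at 10 µM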
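Assay system: Luciferase/luciferin detection reagent, cell-free biochemical luciferase assay / Read-out: luciferase activation / Benchmarks: No-ATP low control, compound-free enzyme-plus-ATP high control / Medium: PBS buffer for ATP / Detection: luminescence measurement of luciferase light output / Schedule: 10 min at ambient temperature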
NF-kB expr up: raises NF-kB expression in human neuronal cells; AID 1239; hit rate 1.6% among 190,000; fold change at 12.5 µM; NF-kB reporter expression; hits give high values; in the data active = fold change above about 3.3
STAT1 act: STAT1 signaling activation; NIH 3T3 STAT1-luciferase reporter, IFN-gamma, luminescence; 100% = IFN-gamma alone, no compound; activation (% of control), % at 5.5 µM; hit rate 2.6% among 200,000; AID 932;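 active = activation above the screen-wide mean activation plus 3 SD, cut at about 130% in these data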
A number is an active result; n = inactive; x = not tested or not shown. Sampled rows, rich in hits. Any-hit rate of the full collection: about 3.5%.

SMILES	FLuc inh counter	Pf gamet viab	APP 5'UTR act	FLuc act counter	NF-kB expr up	STAT1 act
CN=c1scc(-c2cccs2)n1/N=C/c1ccccc1O	94	n	n	n	n	n
Cc1cc(F)ccc1NCC(=O)Nc1ccc(Br)cc1C	n	n	n	n	n	n
Cc1cccc(/C=N/Nc2ccc3ccccc3n2)c1	91	n	n	n	n	n
c1ccc(-c2noc(-c3ccc4c(c3)OCO4)n2)nc1	94	x	n	n	n	n
CCCn1c(C)cc(C(=O)COC(=O)c2cc(S(=O)(=O)NCC(C)C)c(Cl)cc2Cl)c1C	n	n	n	n	n	n
COc1ccc2c(C#N)c3ccccn3c2c1	n	x	n	n	n	n
Cc1nn(Cc2cccc(C(=O)N3CCCC(C)C3)c2)c(C)c1[N+](=O)[O-] (configuration not stated)	n	n	n	n	n	n
CN(C)CCNC(=O)c1cc2c(s1)-c1ccccc1OC2	n	x	n	n	n	n
CCOC(=O)C/C(N)=N/NC(=O)c1ccc(Cl)cc1Cl	n	n	n	n	n	n
O=C(NC1CC1)c1ccc(-c2nc3ccccc3s2)s1	95.9	n	n	n	n	n
CC(=O)c1cccc(NC(=O)c2noc3c2CCc2ccccc2-3)c1	n	n	169.4	n	n	n
Cc1ccc(CCC(=O)Nc2ccc(N(C)C)cc2)o1	x	n	x	x	x	x
CCNC(=O)COC(=O)c1ccc(-c2nc3ccccc3s2)s1	86.7	n	n	n	n	n
C=CCc1ccc(OCc2ccc(C(=O)OC)o2)c(OC)c1	n	x	n	n	3.4	n
COc1ccc(C(=O)Nc2ccc3c(c2)nc2n3CCSC2)cc1	66	n	n	n	n	n
CCOc1ccc(NC(=O)c2ccc(CC)s2)c([N+](=O)[O-])c1	n	n	n	n	n	133
CC1=C(CCN2CCN(C(C)C)C(CCO)C2)C(C)(C)CCC1 (configuration not stated)	n	n	n	n	x	n
O=C(c1ccc2ccccc2c1)N1CCN(c2ccc(O)cc2)CC1	n	x	n	n	4.1	n
CN(C)/C=C/C(=O)c1cnc(-c2ccccn2)s1	n	n	n	n	n	129
CCCCC(=O)O[C@]1(C(=O)CO)CC[C@H]2[C@@H]3CCC4=CC(=O)CC[C@]4(C)[C@H]3[C@@H](O)C[C@@]21C	n	x	n	n	n	n
COC(=O)CSc1snnc1-c1ccc(Cl)cc1Cl	n	x	n	n	n	n
CC(C)C(=O)N1CCN(c2ccc(NC(=O)c3ccc([N+](=O)[O-])o3)cc2)CC1	n	n	n	n	n	141
COc1ccc(C2=NOC(C(=O)Nc3cccnc3)C2)cc1OC (configuration not stated)	x	n	x	x	x	x
CCCCCn1c2nc3ccccc3nc2c2c(=O)n(CC3CCCO3)c(C)nc21 (configuration not stated)	n	x	x	n	x	x
O=C(Nc1ccc(-c2nc3ccccc3[nH]2)cc1)C1CCCO1 (configuration not stated)	90	n	180	n	4.6	n
SMILES	FLuc inh counter	Pf gamet viab	APP 5'UTR act	FLuc act counter	NF-kB expr up	STAT1 act
O=C(Nc1ccc2c(c1)nc1n2CCSC1)c1ccccc1	80	n	n	n	3.3	n
COc1ccccc1C(=O)C1CCCN(C(=O)Nc2ccccc2F)C1 (configuration not stated)	n	x	n	n	n	n
Cc1ccc(/C=C2/SC(=O)N(CC(=O)N3CCOCC3)C2=O)s1	n	n	n	n	n	n
Cc1ccc(/C=N/NC(=O)c2csc3c2CCCC3)cc1	n	n	n	n	3.8	n
Cc1ccc(-c2cc3c(nn2)-c2ccccc2C3=O)cc1	x	n	x	x	x	x
O=C(Cc1ccc([N+](=O)[O-])cc1)NCc1cccnc1	x	n	x	x	x	x
O=C(Cn1cnc2ccccc2c1=O)c1ccc2c(c1)OCCO2	n	x	151	n	3.6	137
O=C(NCc1cccnc1)Nc1ccc(Cl)c(Cl)c1	x	n	x	x	x	x
Cc1nc2cc(NC(=O)Nc3ccccc3Cl)ccc2n1C	91	n	193	n	3.9	n
O=C(CCC1CCCC1)Nc1ccc(OCC(=O)N2CCOCC2)cc1	73	x	n	n	n	n
CC(=O)N1CC2(NC(=O)c3ccccc3N2)c2ccccc21 (configuration not stated)	n	x	n	n	n	n
O=C(O)c1cccc(NC(=O)c2ccc3c(c2)C(=O)N(CC2CCCO2)C3=O)c1 (configuration not stated)	51	n	n	n	n	n
